Reference: ChEMBL document CHEMBL5108089, “Structure-based discovery of potent inhibitors of Axl: design, synthesis, and biological evaluation” (RSC Med Chem, 2022)
Calls of active or inactive are those of the source. The calls are words filed in the database; no cut-off is given here.

Tests used:
[1] = Metabolic stability in human liver microsomes assessed as intrinsic clearance preincubated for 10 mins followed by NADPH addition and measured upto 60 mins by LC-MS/MS analysis; type: ADME, Microsome; conditions: time < 70 min, read-out: CLH
[2] = Metabolic stability in rat liver microsomes assessed as half-life preincubated for 10 mins followed by NADPH addition and measured upto 60 mins by LC-MS/MS analysis; type: ADME, Microsome; conditions: time < 70 min
[3] = Metabolic stability in rat liver microsomes assessed as intrinsic clearance preincubated for 10 mins followed by NADPH addition and measured upto 60 mins by LC-MS/MS analysis; type: ADME, Microsome; conditions: time < 70 min, read-out: CLH
[4] = AUC (0 to last) in Sprague-Dawley rat at 5 mg/kg, po measured upto 24 hrs by LC-MS/MS analysis; type: ADME, organism-based; set-up: dose 5 mg/kg, time < 24 hrs, route po; conditions: in vivo
[5] = Cmax in Sprague-Dawley rat at 5 mg/kg, po measured upto 24 hrs by LC-MS/MS analysis; type: ADME, organism-based; set-up: dose 5 mg/kg, time < 24 hrs, route po; conditions: in vivo
[6] = Half-life in Sprague-Dawley rat at 5 mg/kg, po measured upto 24 hrs by LC-MS/MS analysis; type: ADME, organism-based; conditions: in vivo
[7] = Clearance in Sprague-Dawley rat at 1 mg/kg, iv measured upto 24 hrs by LC-MS/MS analysis; type: ADME, organism-based; conditions: in vivo
[8] = system: HCC827; test: Antiproliferative activity against human HCC827 cells assessed as inhibition of cell growth incubated for 72 hrs by CCK-8 assay; type: functional
[9] = Antiproliferative activity against human NCI-H1954 cells assessed as inhibition of cell growth incubated for 72 hrs by CCK-8 assay; type: functional
[10] = system: MSTO-211H; test: Antiproliferative activity against human MSTO-211H cells assessed as inhibition of cell growth incubated for 72 hrs by CCK-8 assay; type: functional
[11] = system: A549; test: Antiproliferative activity against human A549 cells assessed as inhibition of cell growth incubated for 72 hrs by CCK-8 assay; type: functional
[12] = system: Calu-3; test: Antiproliferative activity against human Calu-3 cells assessed as inhibition of cell growth incubated for 72 hrs by CCK-8 assay; type: functional
Method in brief: (§1)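 Plated at 10000 cells/well. Dose series topped at 10 uM for test compound and at 1 uM for the staurosporine reference. Read-outs were CC50 and maximum % inhibition.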

[13] = system: HepG2; test: Antiproliferative activity against human HepG2 cells assessed as inhibition of cell growth incubated for 72 hrs by CCK-8 assay; type: functional
[14] = system: Hep 3B2; test: Antiproliferative activity against human Hep 3B2.1-7 cells assessed as inhibition of cell growth incubated for 72 hrs by CCK-8 assay; type: functional; conditions: Hep3B
[15] = system: NCI-H2052; test: Antiproliferative activity against human NCI-H2052 cells assessed as inhibition of cell growth incubated for 72 hrs by CCK-8 assay; type: functional
[16] = system: MCF7; test: Antiproliferative activity against human MCF7 cells assessed as inhibition of cell growth incubated for 72 hrs by CCK-8 assay; type: functional
[17] = system: EVSA-T; test: Antiproliferative activity against human EVSA-T cells assessed as inhibition of cell growth incubated for 72 hrs by CCK-8 assay; type: functional
[18] = system: HT-29; test: Antiproliferative activity against human HT-29 cells assessed as inhibition of cell growth incubated for 72 hrs by CCK-8 assay; type: functional
[19] = system: SW-620; test: Antiproliferative activity against human SW620 cells assessed as inhibition of cell growth incubated for 72 hrs by CCK-8 assay; type: functional
[20] = system: KYSE-510; test: Antiproliferative activity against human KYSE-510 cells assessed as inhibition of cell growth incubated for 72 hrs by CCK-8 assay; type: functional
[21] = Antiproliferative activity against human T.Tn cells assessed as inhibition of cell growth incubated for 72 hrs by CCK-8 assay; type: functional
[22] = system: BXPC-3; test: Antiproliferative activity against human BXPC-3 cells assessed as inhibition of cell growth incubated for 72 hrs by CCK-8 assay; type: functional
[23] = system: SNU-5; test: Antiproliferative activity against human SNU-5 cells assessed as inhibition of cell growth incubated for 72 hrs by CCK-8 assay; type: functional; method in brief: as §1
[24] = system: SNU-16; test: Antiproliferative activity against human SNU-16 cells assessed as inhibition of cell growth incubated for 72 hrs by CCK-8 assay; type: functional
Method in brief: (§2)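 8000 cells/well. Test compound was serially diluted from a 10 uM top concentration and staurosporine from 1 uM. CC50 and maximum % inhibition are reported.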

[25] = system: FaDu; test: Antiproliferative activity against human FaDu cells assessed as inhibition of cell growth incubated for 72 hrs by CCK-8 assay; type: functional
[26] = system: HeLa; test: Antiproliferative activity against human HeLa cells assessed as inhibition of cell growth incubated for 72 hrs by CCK-8 assay; type: functional
[27] = system: PC-3; test: Antiproliferative activity against human PC-3 cells assessed as inhibition of cell growth incubated for 72 hrs by CCK-8 assay; type: functional
[28] = system: CAKI-1; test: Antiproliferative activity against human CAKI-1 cells assessed as inhibition of cell growth incubated for 72 hrs by CCK-8 assay; type: functional
[29] = system: COLO 205; test: Antiproliferative activity against human COLO 205 cells assessed as inhibition of cell growth incubated for 72 hrs by CCK-8 assay; type: functional
[30] = system: Raji; test: Antiproliferative activity against human Raji cells assessed as inhibition of cell growth incubated for 72 hrs by CCK-8 assay; type: functional; method in brief: as §2
[31] = system: SUD4; test: Antiproliferative activity against human SU-DHL-4 cells assessed as inhibition of cell growth incubated for 72 hrs by CCK-8 assay; type: functional; method in brief: as §2
[32] = system: MOLM-13; test: Antiproliferative activity against human MOLM-13 cells assessed as inhibition of cell growth incubated for 72 hrs by CCK-8 assay; type: functional
[33] = system: HEL 92.1.7; test: Antiproliferative activity against human HEL 92.1.7 cells assessed as inhibition of cell growth incubated for 72 hrs by CCK-8 assay; type: functional; method in brief: as §2
[34] = system: MV4-11; test: Antiproliferative activity against human MV4-11 cells assessed as inhibition of cell growth incubated for 72 hrs by CCK-8 assay; type: functional; method in brief: as §2
[35] = biological target: Tyrosine-protein kinase receptor UFO (Homo sapiens) (UniProt P30530); test: Inhibition of Axl (unknown origin) a 1 uM relative to control
Method in brief: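 Ran 40 min at room temperature, stopped with 0.5% phosphoric acid, then filter-bound, washed and scintillation-counted. Inhibition was calculated as 100 − activity (%), given as mean ±SD.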

[36] = biological target: Tyrosine-protein kinase Mer (Homo sapiens) (UniProt Q12866); test: Inhibition of Mer (unknown origin) at 1 uM
[37] = biological target: Aurora kinase A (Homo sapiens) (UniProt O14965); test: Inhibition of Aurora A (unknown origin) at 1 uM
[38] = biological target: Receptor-type tyrosine-protein kinase FLT3 (Homo sapiens) (UniProt P36888); test: Inhibition of Flt3 (unknown origin) at 1 uM
[39] = biological target: Vascular endothelial growth factor receptor 2 (Homo sapiens) (UniProt P35968); test: Inhibition of KDR (unknown origin) at 1 uM relative to control
[40] = biological target: Hepatocyte growth factor receptor (Homo sapiens) (UniProt P08581); test: Inhibition of Met (unknown origin) at 1 uM relative to control
[41] = biological target: Proto-oncogene tyrosine-protein kinase receptor Ret (Homo sapiens) (UniProt P07949); test: Inhibition of Ret (unknown origin) at 1 uM relative to control
[42] = biological target: Tyrosine-protein kinase TXK (Homo sapiens) (UniProt P42681); test: Inhibition of Txk (unknown origin) at 1 uM relative to control

Chain of Receptor-type tyrosine-protein kinase FLT3 (Homo sapiens) (P36888 whole entry): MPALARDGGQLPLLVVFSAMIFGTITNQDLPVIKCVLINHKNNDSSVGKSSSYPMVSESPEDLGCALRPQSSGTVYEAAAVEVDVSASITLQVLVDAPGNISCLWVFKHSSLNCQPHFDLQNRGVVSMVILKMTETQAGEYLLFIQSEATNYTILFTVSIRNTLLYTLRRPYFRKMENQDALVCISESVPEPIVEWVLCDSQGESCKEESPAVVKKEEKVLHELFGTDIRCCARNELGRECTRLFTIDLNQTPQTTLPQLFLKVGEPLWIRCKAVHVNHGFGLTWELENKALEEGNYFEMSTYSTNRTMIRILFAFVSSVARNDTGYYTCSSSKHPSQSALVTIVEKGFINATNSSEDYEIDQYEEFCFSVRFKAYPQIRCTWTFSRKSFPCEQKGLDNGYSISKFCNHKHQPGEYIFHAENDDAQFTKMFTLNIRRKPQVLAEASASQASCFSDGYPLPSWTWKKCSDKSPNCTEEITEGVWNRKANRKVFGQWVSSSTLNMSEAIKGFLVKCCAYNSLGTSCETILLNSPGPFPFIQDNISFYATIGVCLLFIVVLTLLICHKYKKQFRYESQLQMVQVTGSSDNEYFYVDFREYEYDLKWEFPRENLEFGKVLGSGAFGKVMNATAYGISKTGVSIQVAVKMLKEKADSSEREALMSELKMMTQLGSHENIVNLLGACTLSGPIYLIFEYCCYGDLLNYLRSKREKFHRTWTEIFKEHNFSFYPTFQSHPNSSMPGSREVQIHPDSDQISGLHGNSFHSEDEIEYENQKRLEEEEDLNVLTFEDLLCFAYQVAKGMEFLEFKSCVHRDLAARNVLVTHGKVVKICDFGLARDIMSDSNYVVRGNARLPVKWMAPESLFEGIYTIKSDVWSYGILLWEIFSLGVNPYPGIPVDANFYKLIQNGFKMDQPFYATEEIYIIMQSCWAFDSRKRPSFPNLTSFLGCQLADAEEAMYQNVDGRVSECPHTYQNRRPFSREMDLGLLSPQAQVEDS
Chain of Proto-oncogene tyrosine-protein kinase receptor Ret (Homo sapiens) (P07949 whole entry): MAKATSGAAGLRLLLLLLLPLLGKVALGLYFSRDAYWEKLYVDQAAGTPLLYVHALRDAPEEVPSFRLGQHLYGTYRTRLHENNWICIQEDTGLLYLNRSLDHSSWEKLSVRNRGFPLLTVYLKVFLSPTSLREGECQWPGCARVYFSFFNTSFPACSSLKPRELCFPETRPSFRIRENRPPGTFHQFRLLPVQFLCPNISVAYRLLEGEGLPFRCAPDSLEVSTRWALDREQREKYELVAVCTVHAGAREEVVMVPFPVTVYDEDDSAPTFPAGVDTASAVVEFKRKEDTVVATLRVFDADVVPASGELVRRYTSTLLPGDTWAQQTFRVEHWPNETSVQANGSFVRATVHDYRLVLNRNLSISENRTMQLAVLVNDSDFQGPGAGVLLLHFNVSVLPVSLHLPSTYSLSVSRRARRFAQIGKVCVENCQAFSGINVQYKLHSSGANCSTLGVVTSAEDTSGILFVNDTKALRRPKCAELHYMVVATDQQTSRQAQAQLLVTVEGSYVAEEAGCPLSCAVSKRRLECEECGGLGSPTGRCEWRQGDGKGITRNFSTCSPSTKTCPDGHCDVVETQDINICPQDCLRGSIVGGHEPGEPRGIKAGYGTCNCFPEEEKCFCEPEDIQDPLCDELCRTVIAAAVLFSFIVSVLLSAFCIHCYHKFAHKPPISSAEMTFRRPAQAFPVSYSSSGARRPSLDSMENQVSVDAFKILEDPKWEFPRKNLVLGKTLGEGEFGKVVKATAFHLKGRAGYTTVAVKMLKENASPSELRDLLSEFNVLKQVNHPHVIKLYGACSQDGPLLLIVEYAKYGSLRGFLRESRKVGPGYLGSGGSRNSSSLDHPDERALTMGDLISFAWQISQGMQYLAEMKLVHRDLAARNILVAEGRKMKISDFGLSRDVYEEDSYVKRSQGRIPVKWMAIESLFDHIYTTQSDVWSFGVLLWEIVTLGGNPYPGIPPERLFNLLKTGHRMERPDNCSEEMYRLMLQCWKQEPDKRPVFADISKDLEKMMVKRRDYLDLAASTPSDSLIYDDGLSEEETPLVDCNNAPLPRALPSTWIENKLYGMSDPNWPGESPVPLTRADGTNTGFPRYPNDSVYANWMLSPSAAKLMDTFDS
Chain of Tyrosine-protein kinase receptor UFO (Homo sapiens) (P30530 whole entry): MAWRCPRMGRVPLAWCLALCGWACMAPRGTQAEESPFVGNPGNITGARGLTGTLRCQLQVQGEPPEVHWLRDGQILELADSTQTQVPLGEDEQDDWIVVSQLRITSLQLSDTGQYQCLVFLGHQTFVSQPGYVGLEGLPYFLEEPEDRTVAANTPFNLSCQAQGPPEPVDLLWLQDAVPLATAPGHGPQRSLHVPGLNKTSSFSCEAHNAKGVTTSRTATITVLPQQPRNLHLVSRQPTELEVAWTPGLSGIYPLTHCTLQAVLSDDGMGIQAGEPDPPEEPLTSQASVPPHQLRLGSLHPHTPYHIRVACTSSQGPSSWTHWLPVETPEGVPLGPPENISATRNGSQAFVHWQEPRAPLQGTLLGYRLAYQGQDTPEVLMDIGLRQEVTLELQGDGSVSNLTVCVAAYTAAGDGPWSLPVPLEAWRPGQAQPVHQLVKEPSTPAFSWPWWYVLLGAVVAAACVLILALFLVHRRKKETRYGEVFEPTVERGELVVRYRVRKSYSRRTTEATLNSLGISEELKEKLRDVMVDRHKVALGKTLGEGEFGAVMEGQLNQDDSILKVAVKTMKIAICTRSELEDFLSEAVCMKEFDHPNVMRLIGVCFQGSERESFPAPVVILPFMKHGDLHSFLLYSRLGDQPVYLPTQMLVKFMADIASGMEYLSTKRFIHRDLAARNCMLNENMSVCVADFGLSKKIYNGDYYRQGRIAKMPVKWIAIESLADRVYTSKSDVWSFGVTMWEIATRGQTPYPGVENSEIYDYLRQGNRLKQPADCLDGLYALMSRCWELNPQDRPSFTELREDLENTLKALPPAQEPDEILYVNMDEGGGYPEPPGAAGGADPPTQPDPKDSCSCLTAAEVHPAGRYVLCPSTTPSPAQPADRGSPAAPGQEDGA
Chain of Vascular endothelial growth factor receptor 2 (Homo sapiens) (P35968 whole entry): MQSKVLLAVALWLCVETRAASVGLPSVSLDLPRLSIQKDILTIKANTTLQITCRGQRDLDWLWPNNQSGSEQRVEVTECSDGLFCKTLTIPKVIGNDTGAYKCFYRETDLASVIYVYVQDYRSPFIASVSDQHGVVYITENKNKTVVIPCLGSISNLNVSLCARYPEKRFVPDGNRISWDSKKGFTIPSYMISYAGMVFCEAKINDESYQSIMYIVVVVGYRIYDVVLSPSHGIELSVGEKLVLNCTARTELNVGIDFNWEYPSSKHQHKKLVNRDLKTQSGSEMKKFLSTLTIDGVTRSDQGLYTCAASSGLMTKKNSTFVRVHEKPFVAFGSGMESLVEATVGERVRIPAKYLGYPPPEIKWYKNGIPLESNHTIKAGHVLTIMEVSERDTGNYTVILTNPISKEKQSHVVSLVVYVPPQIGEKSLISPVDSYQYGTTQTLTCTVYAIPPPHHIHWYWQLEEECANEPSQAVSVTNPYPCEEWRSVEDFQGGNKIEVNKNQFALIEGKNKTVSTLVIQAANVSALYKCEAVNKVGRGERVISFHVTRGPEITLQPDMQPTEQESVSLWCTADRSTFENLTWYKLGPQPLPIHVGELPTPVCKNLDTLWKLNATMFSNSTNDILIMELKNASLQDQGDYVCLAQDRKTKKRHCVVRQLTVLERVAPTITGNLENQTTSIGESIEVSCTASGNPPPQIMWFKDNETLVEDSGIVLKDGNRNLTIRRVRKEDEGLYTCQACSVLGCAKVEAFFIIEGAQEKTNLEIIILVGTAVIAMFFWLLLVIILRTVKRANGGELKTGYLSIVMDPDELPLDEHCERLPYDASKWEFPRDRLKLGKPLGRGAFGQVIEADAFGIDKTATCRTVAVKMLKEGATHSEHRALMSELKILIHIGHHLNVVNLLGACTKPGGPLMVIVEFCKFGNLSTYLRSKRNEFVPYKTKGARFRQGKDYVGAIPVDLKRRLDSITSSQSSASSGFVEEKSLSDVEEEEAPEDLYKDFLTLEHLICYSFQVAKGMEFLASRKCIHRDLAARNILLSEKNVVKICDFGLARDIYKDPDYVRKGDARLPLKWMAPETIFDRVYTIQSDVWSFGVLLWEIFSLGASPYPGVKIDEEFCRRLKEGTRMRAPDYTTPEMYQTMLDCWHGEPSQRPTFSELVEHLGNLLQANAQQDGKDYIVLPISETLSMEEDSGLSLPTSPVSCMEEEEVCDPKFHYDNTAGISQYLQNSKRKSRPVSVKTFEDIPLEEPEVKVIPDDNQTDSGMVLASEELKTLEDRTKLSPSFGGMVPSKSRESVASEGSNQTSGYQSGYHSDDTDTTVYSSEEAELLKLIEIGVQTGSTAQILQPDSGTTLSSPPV
Chain of Aurora kinase A (Homo sapiens) (O14965 whole entry): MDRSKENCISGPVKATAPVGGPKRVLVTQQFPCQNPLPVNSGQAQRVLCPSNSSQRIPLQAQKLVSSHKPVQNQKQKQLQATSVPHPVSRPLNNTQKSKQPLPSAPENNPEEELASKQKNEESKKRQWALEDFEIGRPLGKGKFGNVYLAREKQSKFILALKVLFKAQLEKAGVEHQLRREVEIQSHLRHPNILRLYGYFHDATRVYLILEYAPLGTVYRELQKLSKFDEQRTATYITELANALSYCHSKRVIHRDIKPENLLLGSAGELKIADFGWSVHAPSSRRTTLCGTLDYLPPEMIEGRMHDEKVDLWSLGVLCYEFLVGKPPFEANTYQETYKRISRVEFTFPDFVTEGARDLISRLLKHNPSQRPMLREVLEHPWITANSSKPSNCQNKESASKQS

For `CC(C)n1cnc(-c2ccccc2Nc2nc(Nc3ccc(N(C)C4CCN(C)CC4)cc3)ncc2Cl)n1`, which CLint scaled [1] is on record?
The CLint scaled was 28.7 mL/min/kg.

What about the half-life [2] of the same compound?
The half-life was 0.472 h.

And the CLint scaled [3]?
Its CLint scaled is 87.7 mL/min/kg.

What about the AUClast [4] of the same compound?
The AUClast was 1180 ng·h/mL.

And the Cmax [5]?
Its Cmax is 83.9 ng/mL.

What about the half-life [6] of the same compound?
Its half-life is 6.45 h.

And the clearance [7]?
Its clearance is 36.7 mL/min/kg.

And the CC50 [8]?
Its CC50 is 2050 nM.

And the CC50 [9]?
Its CC50 is 1210 nM.

And the CC50 [10]?
The CC50 was 451 nM.

What about the CC50 [11] of the same compound?
Its CC50 is 293 nM.

What about the CC50 [12] of the same compound?
The CC50 was 107 nM.

What about the CC50 [13] of the same compound?
The CC50 was 352 nM.

What about the CC50 [14] of the same compound?
Its CC50 is 81.2 nM.

And the CC50 [15]?
Its CC50 is 1180 nM.

And the CC50 [16]?
Its CC50 is 5190 nM.

And the CC50 [17]?
The CC50 was 1150 nM.

What about the CC50 [18] of the same compound?
Its CC50 is 504 nM.

And the CC50 [19]?
The CC50 was 349 nM.

And the CC50 [20]?
The CC50 was 117 nM.

And the CC50 [21]?
The CC50 was 119 nM.

What about the CC50 [22] of the same compound?
The CC50 was 382 nM.

What about the CC50 [23] of the same compound?
Its CC50 is 356 nM.

And the CC50 [24]?
The CC50 was 149 nM.

And the CC50 [25]?
The CC50 was 79.8 nM.

What about the CC50 [26] of the same compound?
The CC50 was 199 nM.

What about the CC50 [27] of the same compound?
The CC50 was 5590 nM.

What about the CC50 [28] of the same compound?
The CC50 was 493 nM.

What about the CC50 [29] of the same compound?
The CC50 was 350 nM.

What about the CC50 [30] of the same compound?
The CC50 was 4560 nM.

What about the CC50 [31] of the same compound?
The CC50 was 35.9 nM.

What about the CC50 [32] of the same compound?
The CC50 was 206 nM.

What about the CC50 [33] of the same compound?
The CC50 was 457 nM.

What about the CC50 [34] of the same compound?
The CC50 was 66 nM.

And the inhibition [35]?
Its inhibition is 90%.

And the inhibition [36]?
Its inhibition is “Active”.

What about the inhibition [37] of the same compound?
The inhibition was “Active”.

What about the inhibition [38] of the same compound?
The inhibition was “Active”.

What about the inhibition [39] of the same compound?
The inhibition was 70%.

What about the inhibition [40] of the same compound?
The inhibition was 70%.

And the inhibition [41]?
Its inhibition is 70%.

And the inhibition [42]?
The inhibition was 70%.
